Data on 22 compounds can be found in ChEMBL document CHEMBL2016460, “Synthesis, biological evaluation, and molecular docking studies of 2,6-dinitro-4-(trifluoromethyl)phenoxysalicylaldoxime derivatives as novel antitubulin agents” (Bioorg Med Chem, 2012).

Assay [1] has as its system MCF7. Put plainly: Antiproliferative activity against human MCF7 cells after 48 hrs by MTT assay. The format is functional, cell-based. Particulars: MCF7, 48 h. In a few lines: (§1)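 Cells were seeded into 96-well plates in complete medium and preincubated 24 h at 37 °C, 5% CO2. Compounds at preset concentrations were added to six wells, with colchicine and CA-4 run alongside as references, and exposed for 48 h. MTT (2.5 mg mL^-1 in PBS) was added for 4 h, followed by SDS/isobutyl alcohol/HCl extraction overnight at 37 °C. OD was read at 570 nm, with three replicate wells per concentration.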
For orientation: Tetrazolium dyes change colour on reduction, which living cells bring about.

Another assay deals with A549. Briefly: Antiproliferative activity against human A549 cells after 48 hrs by MTT assay. The format is functional, cell-based. Particulars: A549, 48 h. The procedure, abridged:
as §1

The test system of a further assay is HepG2. Put plainly: Antiproliferative activity against human HepG2 cells after 48 hrs by MTT assay. Type of assay: functional, cell-based. As to conditions: HepG2, 48 h. In a few lines:
as §1

A short description of assay [2]: Inhibition of bovine tubulin polymerization after 20 mins by spectrophotometry. Further details: species or system Bos taurus. In a few lines: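 Tubulin was preincubated in glutamate buffer at 30 °C and then cooled to 0 °C. GTP was added, samples were moved to 0 °C cuvettes and warmed to 30 °C, and assembly was followed turbidimetrically in a recording spectrophotometer. IC50 was taken as the concentration inhibiting the extent of assembly by 50% after 20 min.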

Assay [3] concerns MCF7. Briefly: Induction of apoptosis in human MCF7 cells assessed as early apoptotic cells at 0.25 uM incubated for 24 hrs by Annexin-V-FITC/PI staining based flow cytometry (reference value: 7.4 %). The format is functional.
The subject of assay [4] is MCF7. Put plainly: Induction of apoptosis in human MCF7 cells assessed as late apoptotic cells incubated for 24 hrs by Annexin-V-FITC/PI staining based flow cytometry. The format is functional, cell-based. For orientation: Flow cytometry measures light scatter and fluorescence of single cells or particles in a stream.
The subject of assay [5] is MCF7. Put plainly: Induction of apoptosis in human MCF7 cells assessed as late apoptotic cells at 0.01 uM incubated for 24 hrs by Annexin-V-FITC/PI staining based flow cytometry (reference value: 3.17 %). Type of assay: functional.
Assay [6] has as its system MCF7. Briefly: Induction of apoptosis in human MCF7 cells assessed as late apoptotic cells at 0.05 uM incubated for 24 hrs by Annexin-V-FITC/PI staining based flow cytometry (reference value: 3.17 %). The format is functional.
Assay [7] deals with MCF7. Briefly: Induction of apoptosis in human MCF7 cells assessed as early apoptotic cells at 0.01 uM incubated for 24 hrs by Annexin-V-FITC/PI staining based flow cytometry (reference value: 7.4 %). The format is functional.
Assay [8] deals with MCF7. Put plainly: Induction of apoptosis in human MCF7 cells assessed as late apoptotic cells at 0.25 uM incubated for 24 hrs by Annexin-V-FITC/PI staining based flow cytometry (reference value: 3.17 %). Type of assay: functional.
For assay [9], the system named is MCF7. Briefly: Induction of apoptosis in human MCF7 cells assessed as early apoptotic cells at 0.05 uM incubated for 24 hrs by Annexin-V-FITC/PI staining based flow cytometry (reference value: 7.4 %). Type of assay: functional.

With `O=[N+]([O-])c1cc(C(F)(F)F)cc([N+](=O)[O-])c1Oc1c(Cl)cc(Cl)cc1/C=N/OCc1ccc(Cl)cc1Cl`, the 50% inhibitory concentration (IC50) (in general, the concentration at which inhibition is half-maximal) with MCF7 [1] came out at 1030 nM; in the assay on A549 it was 1420 nM; in the assay on HepG2, 940 nM; in [2], 6180 nM.

On to `O=[N+]([O-])c1cc(C(F)(F)F)cc([N+](=O)[O-])c1Oc1ccccc1/C=N\OCc1ccccc1F`, for which the concentration for half-maximal inhibition (IC50) is 700 nM in the assay on MCF7 [1], 860 nM in the assay with A549, 680 nM in the assay on HepG2 and 3060 nM in [2]. Also, the Activity was 34.51% with MCF7 [3]; “Dose-dependent effect” with MCF7 [4]; 4.46% in the assay on MCF7 [5]; 7.72% in the assay with MCF7 [6]; 17.32% in the assay with MCF7 [7]; 9.65% in the assay on MCF7 [8]. Further, in the assay with MCF7 [9], the Activity is 27.64%.

As to `O=[N+]([O-])c1cc(C(F)(F)F)cc([N+](=O)[O-])c1Oc1c(Br)cc(Br)cc1/C=N\OCc1ccccc1F`, the IC50 was determined as 880 nM in the assay with MCF7 [1], 1560 nM with A549, 1100 nM in the assay with HepG2 and 4530 nM in assay [2].

For `O=[N+]([O-])c1cc(C(F)(F)F)cc([N+](=O)[O-])c1Oc1ccccc1/C=N/OCc1ccc(Cl)cc1Cl`, the half-inhibitory concentration (IC50) with MCF7 [1] turned out to be 940 nM; with A549, 1610 nM; in the assay with HepG2, 1020 nM; in [2], 4080 nM.

For `O=[N+]([O-])c1cc(C(F)(F)F)cc([N+](=O)[O-])c1Oc1ccccc1/C=N\OCc1ccccc1`, the IC50 is 1330 nM in the assay on MCF7 [1], 1470 nM in the assay with A549, 1330 nM with HepG2 and 14000 nM in assay [2].

On to `O=[N+]([O-])c1cc(C(F)(F)F)cc([N+](=O)[O-])c1Oc1ccc(Br)cc1/C=N\OCc1ccc(Cl)cc1Cl`, for which the IC50 with MCF7 [1] was 1340 nM; in the assay with A549 it was 2060 nM; with HepG2, 1070 nM; in assay [2] it was 7060 nM.

For the compound `O=[N+]([O-])c1cc(C(F)(F)F)cc([N+](=O)[O-])c1Oc1c(Cl)cc(Cl)cc1/C=N/OCc1ccccc1Cl`, the IC50 in the assay on MCF7 [1] was determined as 1960 nM; in the assay with A549, 2160 nM; in the assay with HepG2, 1120 nM; in assay [2], 16100 nM.

As for `O=[N+]([O-])c1cc(C(F)(F)F)cc([N+](=O)[O-])c1Oc1ccccc1/C=N/OCc1ccccc1Cl`, the IC50 with MCF7 [1] was found to be 1100 nM; with A549, 1430 nM; with HepG2, 1170 nM; in assay [2], 6920 nM.

As for `O=[N+]([O-])c1cc(C(F)(F)F)cc([N+](=O)[O-])c1Oc1ccc(Cl)cc1/C=N\OCc1ccccc1F`, the 50% inhibitory concentration (IC50) worked out at 1110 nM with MCF7 [1], 2570 nM in the assay with A549, 1020 nM in the assay with HepG2 and 7070 nM in assay [2].

For `O=[N+]([O-])c1cc(C(F)(F)F)cc([N+](=O)[O-])c1Oc1ccc(Cl)cc1/C=N\OCc1ccccc1`, the IC50 was found to be 1220 nM in the assay with MCF7 [1], 3410 nM in the assay on A549, 1790 nM in the assay with HepG2 and 30900 nM in assay [2].

Consider `O=[N+]([O-])c1cc(C(F)(F)F)cc([N+](=O)[O-])c1Oc1c(Cl)cc(Cl)cc1/C=N\OCc1ccccc1`, for which the half-maximal inhibitory concentration (IC50) worked out at 1210 nM with MCF7 [1], 1450 nM with A549, 1120 nM with HepG2 and 9020 nM in [2].

For `O=[N+]([O-])c1cc(C(F)(F)F)cc([N+](=O)[O-])c1Oc1c(Br)cc(Br)cc1/C=N\OCc1ccccc1Cl`, the half-inhibitory concentration (IC50) with MCF7 [1] was 2320 nM; with A549, 4120 nM; in the assay on HepG2, 2450 nM; in assay [2], 18100 nM.

For `COc1cc2c(c(OC)c1OC)-c1ccc(OC)c(=O)cc1[C@@H](NC(C)=O)CC2` [COLCHICINE], the IC50 with MCF7 [1] was 530 nM; in the assay with A549 it was 750 nM; in the assay on HepG2 it was 230 nM; in assay [2] it was 1720 nM.

Turning to `O=[N+]([O-])c1cc(C(F)(F)F)cc([N+](=O)[O-])c1Oc1ccc(Br)cc1/C=N\OCc1ccccc1`, the concentration for half-maximal inhibition (IC50) was 1150 nM with MCF7 [1], 2240 nM in the assay with A549, 1180 nM in the assay on HepG2 and 15400 nM in assay [2].

For `O=[N+]([O-])c1cc(C(F)(F)F)cc([N+](=O)[O-])c1Oc1c(Cl)cc(Cl)cc1/C=N\OCc1ccccc1F`, the concentration for half-maximal inhibition (IC50) with MCF7 [1] came to 800 nM; in the assay with A549, 1230 nM; in the assay on HepG2, 820 nM; in [2], 3650 nM.

As for `O=[N+]([O-])c1cc(C(F)(F)F)cc([N+](=O)[O-])c1Oc1ccc(Br)cc1/C=N/OCc1ccccc1Cl`, the IC50 in the assay with MCF7 [1] is 2840 nM; with A549, 3430 nM; with HepG2, 1240 nM; in assay [2], 13200 nM.

For `O=[N+]([O-])c1cc(C(F)(F)F)cc([N+](=O)[O-])c1Oc1ccc(Cl)cc1/C=N\OCc1ccccc1Cl`, the half-inhibitory concentration (IC50) is 3950 nM in the assay with MCF7 [1], 5030 nM in the assay with A549, 1510 nM with HepG2 and 9050 nM in assay [2].

Turning to `COc1ccc(/C=C\c2cc(OC)c(OC)c(OC)c2)cc1O` [COMBRETASTATIN A4], the concentration for half-maximal inhibition (IC50) worked out at 410 nM in the assay on MCF7 [1], 90 nM in the assay with A549, 190 nM in the assay with HepG2 and 700 nM in [2].

With `O=[N+]([O-])c1cc(C(F)(F)F)cc([N+](=O)[O-])c1Oc1c(Br)cc(Br)cc1/C=N\OCc1ccccc1`, the IC50 with MCF7 [1] turned out to be 1830 nM; with A549, 2150 nM; in the assay on HepG2, 1480 nM; in assay [2] it was 18000 nM.

Regarding `O=[N+]([O-])c1cc(C(F)(F)F)cc([N+](=O)[O-])c1Oc1ccc(Cl)cc1/C=N\OCc1ccc(Cl)cc1Cl`, the IC50 in the assay on MCF7 [1] came out at 1140 nM; in the assay with A549, 3440 nM; with HepG2, 1280 nM; in assay [2], 7540 nM.

As for `O=[N+]([O-])c1cc(C(F)(F)F)cc([N+](=O)[O-])c1Oc1ccc(Br)cc1/C=N\OCc1ccccc1F`, the half-maximal inhibitory concentration (IC50) in the assay on MCF7 [1] amounted to 1120 nM; with A549, 1280 nM; in the assay on HepG2, 890 nM; in assay [2], 6900 nM.

Regarding `O=[N+]([O-])c1cc(C(F)(F)F)cc([N+](=O)[O-])c1Oc1c(Br)cc(Br)cc1/C=N/OCc1ccc(Cl)cc1Cl`, the concentration for half-maximal inhibition (IC50) in the assay on MCF7 [1] worked out at 2090 nM; with A549 it was 6190 nM; with HepG2, 1050 nM; in [2] it was 15700 nM.
